Legend:
[1] = biological target: T1, Histamine H3 receptor (Homo sapiens, UniProt Q9Y5N1); test: Antagonist activity at human cloned histamine H3 receptor expressed in CHO-K1 cells assessed as inhibition of R-alpha-methylhistamine-induced [35S]GTPgammaS binding; assay type: functional, cell-based
[2] = biological target: Voltage-gated inwardly rectifying potassium channel KCNH2 (Homo sapiens, UniProt Q12809); test: Antagonist activity at human ERG in HEK293 cells assessed as inhibition of [35S]N-[(4R)-1'-[(2R)-6-cyano-1,2,3,4-tetrahydro-2-naphthalenyl]-3,4-dihydro-4-hydroxyspiro[2H-1-benzopyran-2,4'-piperidin]-6-yl]methanesulfonamide binding
[3] = Ratio of drug level in brain to plasma in Sprague-Dawley rat at 10 mg/kg, po after 2 hrs; assay type: ADME, organism-based; set-up: dose 10 mg/kg, route oral; details: read-out: BPR
Method in brief: (§1)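 Male SD rats dosed orally at 10 mg/kg. Plasma, brain and CSF concentrations determined 2 h after dosing. Brain/plasma ratio taken from these levels. Mean of n = 3 animals.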

[4] = Cmax in rhesus monkey at 0.3 mg/kg, iv and 1 mg/kg, po; assay type: ADME, organism-based, Macaca mulatta; details: in vivo
Method in brief: (§2)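 Male SD rats, male Beagle dogs, male rhesus monkeys given single doses iv (PEG400/EtOH/H2O 50/10/40) or po by gavage (0.5% methylcellulose suspension). Rats 1 mg/kg iv and 3 mg/kg po; dogs and monkeys 0.3 mg/kg iv and 1 mg/kg po. Plasma sampled at multiple times up to 24 h, deproteinized with ethanol plus internal standard. Mean of n = 3 animals/dose.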

[5] = test system: Brain; test: Ex vivo drug level in wild type mdr1a (+/+) CF1 mouse brain at 0.3 mg/kg, po after 2 hrs; assay type: ADME, organism-based; set-up: dose 0.3 mg/kg, route oral
Method in brief: (§3)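 Female mdr1a (+/+) and mdr1a (−/−) CF-1 mice dosed by oral gavage. Terminal blood and whole brain collected 2 h later. Brain homogenized by ultrasonication in 4 volumes water. Plasma and brain deproteinized with ethanol plus internal standard, then measured by LC-MS/MS (positive ESI, MRM). Mean ± SE, n = 3. Brain/plasma ratios calculated from mean values.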

[6] = Oral bioavailability in Beagle dog at 1 mg/kg; assay type: ADME, organism-based, Canis lupus familiaris; details: Beagle, in vivo; method in brief: as §2
[7] = AUC (0 to infinity) in Beagle dog at 1 mg/kg, po; assay type: ADME, organism-based, Canis lupus familiaris, Plasma; set-up: time infinity, dose 1 mg/kg, route oral; details: Beagle, plasma; method in brief: as §2
[8] = test system: Rattus norvegicus; test: Increase in tele-methylhistamine level in po dosed Sprague-Dawley rat brain after 2 hrs relative to control; assay type: functional, organism-based
Method in brief: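 Male SD rats given vehicle (0.5% methylcellulose) or compound po at 1, 3, 10 mg/kg, co-dosed with pargyline ip. Decapitated at 2 h and brains homogenized. tele-Methylhistamine measured by HPLC with fluorometry after solid-phase extraction. Mean ± SE from five experiments. Compared with vehicle by ANOVA with Dunnett's test.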

[9] = Plasma concentration in Sprague-Dawley rat at 10 mg/kg, po after 2 hrs; assay type: ADME, organism-based; set-up: dose 10 mg/kg, route oral; method in brief: as §1
[10] = Plasma clearance in Sprague-Dawley rat at 1 mg/kg, iv; assay type: ADME, organism-based; set-up: dose 1 mg/kg, route intravenous; method in brief: as §2
[11] = test system: Mus musculus; test: Ex vivo receptor occupancy of histamine H3 receptor expressed in wild type po dosed CF1 mouse brain after 2 hrs; assay type: functional
Method in brief: (§4)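 Female wild-type and mdr1a (−/−) CF-1 mice given vehicle or compound po (0.1–3 mg/kg) and decapitated at 2 h. Coronal striatal sections (20 μm) incubated 10 min at room temperature with 400 pM tritiated quinazolinone H3 inverse agonist radioligand in sodium phosphate buffer. Nonspecific binding defined with 10 μM R-α-methylhistamine. Sections imaged 6 h by beta-Imager. Brain Occ90 obtained from occupancy versus brain concentration. Plasma Occ90 = brain Occ90/brain-to-plasma ratio.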

[12] = Cmax in Beagle dog at 0.3 mg/kg, iv and 1 mg/kg, po; assay type: ADME, organism-based, Canis lupus familiaris; details: in vivo; method in brief: as §2
[13] = biological target: T1, Histamine H3 receptor; test: Displacement of [3H]N-alpha-methylhistamine from human recombinant histamine H3 receptor expressed in CHO-K1 cells; assay type: cell-based
[14] = biological target: Histamine H3 receptor (Mus musculus, UniProt P58406); test: Displacement of [3H]N-alpha-methylhistamine from mouse recombinant histamine H3 receptor
[15] = biological target: Histamine H3 receptor (Rattus norvegicus, UniProt Q9QYN8); test: Displacement of [3H]N-alpha-methylhistamine from rat recombinant histamine H3 receptor expressed in HEK293 cells; assay type: cell-based
[16] = test system: LLC-PK1; test: Ratio of permeability from apical to basolateral side over basolateral to apical side in pig LLC-PK1 cells expressing mouse MDR1a; assay type: ADME, cell-based, Sus scrofa
[17] = Oral bioavailability in Sprague-Dawley rat at 3 mg/kg; assay type: ADME, organism-based; details: in vivo; method in brief: as §2
[18] = AUC (0 to infinity) in Sprague-Dawley rat at 3 mg/kg, po; assay type: ADME, organism-based; set-up: time infinity, dose 3 mg/kg, route oral; details: plasma; method in brief: as §2
[19] = Drug level in Sprague-Dawley rat cerebrospinal fluid at 10 mg/kg, po after 2 hrs; assay type: ADME, organism-based; set-up: dose 10 mg/kg, route oral; details: read-out: Drug uptake; method in brief: as §1
[20] = test system: Mus musculus; test: Ex vivo receptor occupancy of histamine H3 receptor expressed in po dosed wild type CF1 mouse plasma assessed by brain occupancy/brain to plasma ratio after 2 hrs; assay type: functional; method in brief: as §4
[21] = test system: Brain; test: Drug level in Sprague-Dawley rat brain at 10 mg/kg, po after 2 hrs; assay type: ADME, organism-based; set-up: dose 10 mg/kg, route oral; details: in vivo; method in brief: as §1
[22] = biological target: Histamine H4 receptor (Homo sapiens, UniProt Q9H3N8); test: Inhibition of human histamine H4 receptor
[23] = Cmax in Sprague-Dawley rat at 1 mg/kg, iv and 3 mg/kg, po; assay type: ADME, organism-based; details: in vivo; method in brief: as §2
[24] = test system: LLC-PK1; test: Ratio of permeability from apical to basolateral side over basolateral to apical side in pig LLC-PK1 cells expressing human MDR1; assay type: ADME, cell-based, Sus scrofa
[25] = Ex vivo drug level in mdr1a (-/-) deficient CF1 mouse plasma at 0.3 mg/kg, po after 2 hrs; assay type: ADME, organism-based; set-up: dose 0.3 mg/kg, route oral; details: read-out: Drug uptake; method in brief: as §3
[26] = Ratio of drug level brain to plasma in mdr1a (-/-) deficient CF1 mouse at 0.3 mg/kg, po after 2 hrs; assay type: ADME, organism-based; set-up: dose 0.3 mg/kg, route oral; details: read-out: BPR; method in brief: as §3
[27] = Ratio of drug level brain to plasma in wild type mdr1a (+/+) CF1 mouse at 0.3 mg/kg, po after 2 hrs; assay type: ADME, organism-based; set-up: dose 0.3 mg/kg, route oral; details: read-out: BPR; method in brief: as §3
[28] = Plasma clearance in Beagle dog at 0.3 mg/kg, iv; assay type: ADME, organism-based, Canis lupus familiaris; set-up: dose 0.3 mg/kg, route intravenous; method in brief: as §2
[29] = test system: Rhesus monkey; test: AUC (0 to infinity) in rhesus monkey at 1 mg/kg, po; assay type: ADME, organism-based, Macaca mulatta, Plasma; set-up: time infinity, dose 1 mg/kg, route oral; details: in vivo; method in brief: as §2
[30] = biological target: Histamine H1 receptor (Homo sapiens, UniProt P35367); test: Inhibition of human histamine H1 receptor
[31] = Ex vivo drug level in wild type mdr1a (+/+) CF1 mouse plasma at 0.3 mg/kg, po after 2 hrs; assay type: ADME, organism-based; set-up: dose 0.3 mg/kg, route oral; details: read-out: Drug uptake; method in brief: as §3
[32] = test system: Rattus norvegicus; test: Ex vivo receptor occupancy of histamine H3 receptor in Sprague-Dawley rat assessed as drug level in brain at 1 mg/kg, po after 2 hrs; assay type: functional
Method in brief: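 Male SD rats given vehicle or 1 mg/kg compound by oral gavage and decapitated at 2 h. Striatal sections (20 μm) incubated 10 min at room temperature with 400 pM tritiated H3 inverse agonist radioligand in sodium phosphate buffer. Nonspecific binding defined with 10 μM R-α-methylhistamine. Beta-Imager exposure 6 h. Drug levels measured by LC-MS/MS.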

[33] = test system: Rhesus monkey; test: Oral bioavailability in rhesus monkey at 1 mg/kg; assay type: ADME, organism-based, Macaca mulatta; details: in vivo; method in brief: as §2
[34] = test system: Brain; test: Ex vivo drug level in mdr1a (-/-) deficient CF1 mouse brain at 0.3 mg/kg, po after 2 hrs; assay type: ADME, organism-based; set-up: dose 0.3 mg/kg, route oral; method in brief: as §3
[35] = test system: Mus musculus; test: Ex vivo receptor occupancy of histamine H3 receptor expressed in po dosed MDR1a deficient CF1 mouse plasma assessed by brain occupancy/brain to plasma ratio after 2 hrs; assay type: functional; method in brief: as §4
[36] = biological target: Histamine H2 receptor (Homo sapiens, UniProt P25021); test: Inhibition of human histamine H2 receptor
[37] = Ratio of drug level in cerebrospinal fluid to brain in Sprague-Dawley rat at 10 mg/kg, po after 2 hrs; assay type: ADME, organism-based, CSF/Brain; set-up: dose 10 mg/kg, route oral; details: in vivo

Voltage-gated inwardly rectifying potassium channel KCNH2, sequence (Q12809 whole entry): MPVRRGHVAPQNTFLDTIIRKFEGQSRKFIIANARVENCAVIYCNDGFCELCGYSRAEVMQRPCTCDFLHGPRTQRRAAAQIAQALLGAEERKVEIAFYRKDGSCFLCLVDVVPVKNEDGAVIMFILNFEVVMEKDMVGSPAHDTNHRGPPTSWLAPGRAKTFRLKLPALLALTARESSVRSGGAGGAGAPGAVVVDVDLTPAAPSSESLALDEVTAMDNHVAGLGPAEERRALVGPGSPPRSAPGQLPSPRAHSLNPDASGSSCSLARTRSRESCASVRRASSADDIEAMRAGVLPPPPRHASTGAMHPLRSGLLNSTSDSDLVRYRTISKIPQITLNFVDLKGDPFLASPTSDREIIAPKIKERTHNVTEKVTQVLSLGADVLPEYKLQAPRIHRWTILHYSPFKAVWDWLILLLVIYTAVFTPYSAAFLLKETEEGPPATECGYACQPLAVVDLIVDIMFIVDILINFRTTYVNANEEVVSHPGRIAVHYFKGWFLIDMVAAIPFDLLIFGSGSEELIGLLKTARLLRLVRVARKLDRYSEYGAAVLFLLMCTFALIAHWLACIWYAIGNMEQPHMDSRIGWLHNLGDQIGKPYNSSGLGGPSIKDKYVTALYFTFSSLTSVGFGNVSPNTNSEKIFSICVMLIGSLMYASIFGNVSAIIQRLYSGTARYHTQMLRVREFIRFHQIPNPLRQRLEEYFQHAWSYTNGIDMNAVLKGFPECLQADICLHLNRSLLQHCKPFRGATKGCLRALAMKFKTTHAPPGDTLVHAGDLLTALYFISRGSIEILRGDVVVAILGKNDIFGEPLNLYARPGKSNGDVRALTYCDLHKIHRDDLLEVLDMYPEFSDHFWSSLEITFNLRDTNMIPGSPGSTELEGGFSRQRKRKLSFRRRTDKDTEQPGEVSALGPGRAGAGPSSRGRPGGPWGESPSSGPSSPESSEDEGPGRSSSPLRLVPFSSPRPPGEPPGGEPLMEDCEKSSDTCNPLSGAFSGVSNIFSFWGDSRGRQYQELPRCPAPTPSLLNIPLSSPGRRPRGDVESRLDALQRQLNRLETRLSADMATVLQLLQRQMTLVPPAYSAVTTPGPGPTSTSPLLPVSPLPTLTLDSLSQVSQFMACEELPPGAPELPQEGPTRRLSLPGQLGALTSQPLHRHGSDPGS
T1 sequence (Q9Y5N1 whole entry): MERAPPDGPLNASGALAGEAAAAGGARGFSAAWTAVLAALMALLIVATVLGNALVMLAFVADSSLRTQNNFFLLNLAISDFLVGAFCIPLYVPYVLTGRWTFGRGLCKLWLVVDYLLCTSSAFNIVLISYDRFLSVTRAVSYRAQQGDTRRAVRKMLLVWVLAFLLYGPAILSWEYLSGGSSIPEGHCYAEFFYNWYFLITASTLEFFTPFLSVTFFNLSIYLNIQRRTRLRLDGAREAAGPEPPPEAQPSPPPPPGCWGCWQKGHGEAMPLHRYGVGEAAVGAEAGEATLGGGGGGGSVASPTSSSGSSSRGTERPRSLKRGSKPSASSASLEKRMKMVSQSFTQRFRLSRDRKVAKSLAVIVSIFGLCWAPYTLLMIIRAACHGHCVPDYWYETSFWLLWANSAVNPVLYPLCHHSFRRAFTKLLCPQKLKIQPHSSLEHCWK
Histamine H3 receptor (Rattus norvegicus, UniProt Q9QYN8), sequence (Q9QYN8 whole entry): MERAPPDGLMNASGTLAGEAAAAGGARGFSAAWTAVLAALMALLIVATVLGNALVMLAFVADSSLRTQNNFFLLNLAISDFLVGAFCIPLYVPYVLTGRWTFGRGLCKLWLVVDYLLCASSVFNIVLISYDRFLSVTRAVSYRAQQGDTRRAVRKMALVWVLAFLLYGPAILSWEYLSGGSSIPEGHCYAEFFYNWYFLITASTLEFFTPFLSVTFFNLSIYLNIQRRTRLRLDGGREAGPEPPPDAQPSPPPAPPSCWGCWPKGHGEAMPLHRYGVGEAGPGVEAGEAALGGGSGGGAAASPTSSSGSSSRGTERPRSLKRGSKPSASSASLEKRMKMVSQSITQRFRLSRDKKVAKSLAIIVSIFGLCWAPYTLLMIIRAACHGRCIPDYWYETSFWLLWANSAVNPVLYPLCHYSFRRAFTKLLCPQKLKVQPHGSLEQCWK
Histamine H1 receptor, sequence (P35367 whole entry): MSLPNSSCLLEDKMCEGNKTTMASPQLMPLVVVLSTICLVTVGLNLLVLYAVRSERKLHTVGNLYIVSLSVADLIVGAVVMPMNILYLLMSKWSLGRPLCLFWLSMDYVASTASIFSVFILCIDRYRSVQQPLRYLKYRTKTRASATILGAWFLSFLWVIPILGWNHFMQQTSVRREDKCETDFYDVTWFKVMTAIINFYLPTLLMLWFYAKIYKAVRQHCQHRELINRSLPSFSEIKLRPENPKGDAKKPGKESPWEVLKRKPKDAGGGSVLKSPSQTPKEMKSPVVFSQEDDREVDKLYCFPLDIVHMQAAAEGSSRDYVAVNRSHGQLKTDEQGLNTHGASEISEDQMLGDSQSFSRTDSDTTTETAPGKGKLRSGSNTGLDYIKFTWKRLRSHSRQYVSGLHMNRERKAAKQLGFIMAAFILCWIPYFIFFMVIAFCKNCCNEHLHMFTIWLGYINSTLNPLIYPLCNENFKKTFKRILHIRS
Histamine H3 receptor (Mus musculus, UniProt P58406), sequence (P58406 whole entry): as the sequence (Q9QYN8 whole entry) above, with T15A, A286T, A290G, R387H, I389V counted along it
Histamine H4 receptor, sequence (Q9H3N8 whole entry): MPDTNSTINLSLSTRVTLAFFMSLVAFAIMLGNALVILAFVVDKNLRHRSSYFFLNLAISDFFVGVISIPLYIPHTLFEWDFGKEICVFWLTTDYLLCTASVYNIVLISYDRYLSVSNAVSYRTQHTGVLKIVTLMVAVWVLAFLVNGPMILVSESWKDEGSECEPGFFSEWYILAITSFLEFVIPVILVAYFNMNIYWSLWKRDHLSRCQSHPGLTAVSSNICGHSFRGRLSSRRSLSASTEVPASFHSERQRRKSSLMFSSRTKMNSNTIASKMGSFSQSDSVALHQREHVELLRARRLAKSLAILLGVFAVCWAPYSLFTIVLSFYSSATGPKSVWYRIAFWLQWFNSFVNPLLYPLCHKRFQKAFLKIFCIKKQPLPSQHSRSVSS
Histamine H2 receptor, sequence (P25021 whole entry): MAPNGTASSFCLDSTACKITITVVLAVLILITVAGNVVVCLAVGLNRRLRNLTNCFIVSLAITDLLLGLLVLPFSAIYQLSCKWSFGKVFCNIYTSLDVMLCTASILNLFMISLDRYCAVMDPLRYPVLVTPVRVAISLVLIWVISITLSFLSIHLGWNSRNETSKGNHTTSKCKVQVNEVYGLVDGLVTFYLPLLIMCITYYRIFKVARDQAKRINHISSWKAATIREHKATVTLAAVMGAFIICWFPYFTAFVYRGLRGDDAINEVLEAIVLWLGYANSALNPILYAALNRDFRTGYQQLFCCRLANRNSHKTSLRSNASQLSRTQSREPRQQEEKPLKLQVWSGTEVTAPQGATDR

## Cc1nc2cc(F)c(F)cc2c(=O)n1-c1ccc(OC2CCN(C3CCC3)CC2)cc1
[1]
  IC50: 0.91 nM
[2]
  IC50: > 10000 nM

## Cc1nc2ccc(F)cc2c(=O)n1-c1ccc(OC2CCN(C3CCC3)CC2)cc1
[1]
  IC50: 1.2 nM
[2]
  IC50: > 10000 nM

## COc1cccc2nc(C)n(-c3ccc(OC4CCN(C5CCC5)CC4)cc3)c(=O)c12
[1]
  IC50: 1.2 nM
[2]
  IC50: > 10000 nM

## Cc1nc2cccc(Cl)c2c(=O)n1-c1ccc(OC2CCN(C3CCC3)CC2)cc1
[1]
  IC50: 0.34 nM
[2]
  IC50: > 10000 nM

## Cc1nc2ccccc2c(=O)n1-c1ccc(OC2CCC(N3CCCC3)C2)cc1 (stereo in doubt; 3b)
[1]
  IC50: 8.6 nM
[2]
  IC50: 10000 nM

## Cc1nc2c(F)cccc2c(=O)n1-c1ccc(OC2CCN(C3CCC3)CC2)cc1
[1]
  IC50: 0.84 nM

## Cc1nc2c(Cl)cccc2c(=O)n1-c1ccc(OC2CCN(C3CCC3)CC2)cc1
[1]
  IC50: 1.7 nM

## CCCCN1CCC(Oc2ccc(-n3c(C)nc4ccccc4c3=O)cc2)CC1
[1]
  IC50: 91 nM

## Cc1nc2ccccc2c(=O)n1-c1ccc(OC2CCN(C3CCCC3)CC2)cc1
[1]
  IC50: 3.2 nM
[2]
  IC50: > 10000 nM

## Cc1nc2ccccc2c(=O)n1-c1ccc(OC2CCCN(C3CCCC3)CC2)cc1 (centres undefined)
[1]
  IC50: 7 nM

## Cc1nc2cc(Cl)ccc2c(=O)n1-c1ccc(OC2CCN(C3CCC3)CC2)cc1
[1]
  IC50: 3 nM
[2]
  IC50: 3900 nM

## Cc1nc2ccccc2c(=O)n1-c1ccc(O[C@H]2CC[C@@H](N3CCCC3)CC2)cc1
[1]
  IC50: 10 nM

## Cc1nc2ccccc2c(=O)n1-c1ccc(OC2CCCN(C3CCC3)CC2)cc1 (centres undefined)
[1]
  IC50: 10 nM
[2]
  IC50: 7300 nM

## COc1ccc2c(=O)n(-c3ccc(OC4CCN(C5CCC5)CC4)cc3)c(C)nc2c1
[1]
  IC50: 1.8 nM
[2]
  IC50: > 10000 nM

## Cc1nc2cc(F)ccc2c(=O)n1-c1ccc(OC2CCN(C3CCC3)CC2)cc1
[1]
  IC50: 1.3 nM

## Cc1nc2cccc(F)c2c(=O)n1-c1ccc(OC2CCN(C3CCC3)CC2)cc1
[3]
  Kp at 2 h: 3.2
[4]
  Cmax: 380 nM
[5]
  Drug uptake: 0.062 nmol/g
[6]
  bioavailability: 4.8%
[7]
  AUC(0-inf): 0.05 µM·h
[8]
  Activity: Dose-dependent effect
[9]
  concentration at 2 h: 2400 nM
[1]
  IC50: 0.55 nM
[10]
  clearance: 11 mL/min/kg
[11]
  Occ90: 0.28 nmol/g
[12]
  Cmax: 20 nM
[13]
  Ki: 6.8 nM
[14]
  Ki: 8.4 nM
[15]
  Ki: 6 nM
[16]
  Ratio: 1.8
[2]
  IC50: > 10000 nM
[17]
  bioavailability: 53%
[18]
  AUC(0-inf): 6.2 µM·h
[19]
  concentration at 2 h: 950 nM
[20]
  Occ90: 144 nM
[21]
  Drug uptake: 7.6 nmol/g
[22]
  IC50: > 10000 nM
[23]
  Cmax: 1300 nM
[24]
  Ratio: 1
[25]
  concentration at 2 h: 28 nM
[26]
  Kp at 2 h: 9.4
[27]
  Kp at 2 h: 1.9
[28]
  clearance: 44 mL/min/kg
[29]
  AUC: 1.7 µM·h
[30]
  IC50: > 10000 nM
[31]
  concentration at 2 h: 32 nM
[32]
  Activity: >90%
[33]
  F: 37%
[34]
  Drug uptake: 0.26 nmol/g
[35]
  Occ90: 30 nM
[36]
  IC50: > 10000 nM
[37]
  Ratio: 0.13

## Cc1nc2cccnc2c(=O)n1-c1ccc(OC2CCN(C3CCC3)CC2)cc1
[1]
  IC50: 14 nM
[2]
  IC50: > 10000 nM

## Cc1nc2ccccc2c(=O)n1-c1ccc(OC2CCN(C3CCC3)C2)cc1 (centres undefined)
[1]
  IC50: 103 nM
